# Screens as filed in PubChem.
# Hits are enriched below; roughly 2.7% of the tested compounds scored in any of these assays.
# S100A4 inh HTS – inhibitors of S100A4-myosin IIA peptide binding, primary screen, biochemical, fluorescence polarization, TAMRA-MyoIIA peptide | inhibition, % at 10.7 µM | 360,000 tested, 0.14% active | Protein S100-A4 (Homo sapiens), P26447;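 active = mean inhibition of at least 70% across replicates, with every replicate also reaching that level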
#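 Compound dosing: one dose per compound; test system: human S100A4 monomer with TAMRA-labelled myosin IIA peptide; probe or stimulus: TAMRA-labelled myosin IIA heavy-chain peptide probe, 5 nM; medium: HEPES buffer with Ca2+, pH 7.2; schedule: 5 min incubation before reading; benchmarks: neutral control DMSO, positive control TFP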
# CFTR F508del cor – F508del CFTR correction, initial screen, CFBE line, single point | CFBE cells, YFP halide quenching; stimulated with forskolin plus potentiator P3; % fluorescence drop versus neutral controls | activity (quench increase), % at 7.58 µM | 350,000 tested, 0.36% active;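 active = mean added fluorescence quench of at least 8% versus neutral control, with both replicates also reaching 8%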;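 note: cells transiently co-express mutant CFTR-F508del with the halide-sensitive YFP; corrector assay measuring rescue of mutant channel to the surface after 24 h compound exposure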
# E-sel inducer – E-selectin induction in HUVECs, primary screen, imaging, HUVEC, immunofluorescence imaging, single point | activation, % at 7.58 µM | 260,000 tested, 0.37% active | AID 686992, 2013 | normalized: neutral wells 0, TNF-alpha wells 100 | P16581;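 active = mean E-selectin-positive cell signal at least 10% of the positive control, reached in at least 60% of replicates, without over 20% cell loss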
# Target sequence (P16581 whole entry, looked up): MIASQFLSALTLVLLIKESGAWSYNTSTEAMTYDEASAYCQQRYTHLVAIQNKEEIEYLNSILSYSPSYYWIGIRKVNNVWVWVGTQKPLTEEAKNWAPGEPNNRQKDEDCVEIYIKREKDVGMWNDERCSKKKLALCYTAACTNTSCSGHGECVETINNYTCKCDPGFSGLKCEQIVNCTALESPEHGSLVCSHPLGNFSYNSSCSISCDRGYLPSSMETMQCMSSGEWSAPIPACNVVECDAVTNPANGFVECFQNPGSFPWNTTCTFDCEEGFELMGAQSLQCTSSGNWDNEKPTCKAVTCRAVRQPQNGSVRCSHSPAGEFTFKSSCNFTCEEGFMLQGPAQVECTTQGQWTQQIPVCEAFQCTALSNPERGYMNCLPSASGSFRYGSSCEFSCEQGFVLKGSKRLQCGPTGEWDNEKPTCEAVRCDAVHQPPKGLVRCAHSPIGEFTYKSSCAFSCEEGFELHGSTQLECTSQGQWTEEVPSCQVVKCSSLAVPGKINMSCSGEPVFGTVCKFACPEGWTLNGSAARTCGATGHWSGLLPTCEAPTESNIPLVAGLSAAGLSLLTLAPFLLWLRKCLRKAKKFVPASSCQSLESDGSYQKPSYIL
#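 assay system = HUVEC, human umbilical vein endothelial cells | input = 3,000 HUVEC seeded per well | medium = EGM-2 growth medium on 0.1% gelatin-coated wells | dosing = one compound dose added by pin transfer | signal = immunofluorescence imaging | read-out basis = % PE-positive cells | control set = TNF-alpha, DMSO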
# Env fusion inh – inhibitors of HIV-1 Env-driven cell-cell fusion, primary screen, HeLa-JRFL effector, CEM21 target cells, luciferase. inhibition, % at 12.3 µM. 360,000 tested, 1.1% active;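 active = mean replicate inhibition score of at least 50 and every replicate individually at or above 50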;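 note: 0% = plate neutral controls and 100% = maraviroc near 300 nM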
# FGF22 binding – binders of human FGF22 protein, primary screen, FGF22 synaptogenesis inhibitor project, biophysical, thermal shift, single point; Fibroblast growth factor 22 (Homo sapiens), Q9HCT0; recombinant FGF22 thermal shift, SYPRO orange fluorescence; percent of sucrose octasulfate shift, DMSO zero; activity (Tm shift, normalised), % at 9.99 µM; 340,000 tested, 1.5% active; AID 651658, 2012;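 active = mean Tm shift, scaled 0 neutral to 100 positive control, at about 1.3% or above, every replicate too, limit read from the data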
# The depositor's hits bear a star; ? = inconclusive; nt = no result shown; ! = a repeat was not active; [ ] = another dose, or the depositor's remark.
SMILES,S100A4 inh HTS,CFTR F508del cor,E-sel inducer,Env fusion inh,FGF22 binding
O=S(=O)(Nc1cc(Sc2cccc3cccnc23)c(O)c2ccccc12)c1ccccc1,-10,26*,nt,nt,0
CO[C@@H]1CN(C)C(=O)c2ccc(NC(=O)c3cnccn3)cc2OC[C@H](C)N(CCc2ccccc2)C[C@H]1C,2,-1,0,16[16.7 µM],0
C[C@@H]1CN([C@H](C)CO)C(=O)c2cc(NC(=O)Nc3cccc4ccccc34)ccc2O[C@@H](C)CCCCO[C@H]1CN(C)Cc1ccncc1,2,3,0,14[16.7 µM],0
CC(=O)N1CC23C=CC(CC2CC12CCCCCC2)O3 (configuration not stated),-13,-1,35*,-2,0
CN(C)C(=O)[C@H]1[C@H](CO)[C@H]2Cn3c(cccc3=O)[C@@H]1N2C(=O)c1ccccc1,126*,0,1,nt,0
Cc1ccc(NC(=O)O/N=C/c2ccc(F)cc2)cc1,-1,-2,0,-27,0
COc1ccc(NS(=O)(=O)c2ccc(N3CCCC3)c(NC(=S)Nc3cccc(C)c3C)c2)cc1,nt,nt,nt,149*,nt
C[C@H](CO)N1C[C@H](C)[C@H](CN(C)Cc2ccccc2)Oc2c(NC(=O)C3CC3)cccc2C1=O,-18,-3,-20,nt,0
O=C(NC[C@@H]1CC[C@H]2[C@H](CN2Cc2cccc(Cl)c2)O1)C1CC1,11,0,nt,-15[16.7 µM],nt
COc1ccccc1NC(=O)N[C@H]1C=C[C@@H](CC(=O)N2CCC(Cc3ccccc3)CC2)O[C@@H]1CO,7,-1,0,28[16.7 µM],0
C[C@H](CO)N1C[C@H](C)[C@H](CN(C)C)Oc2cc(Br)ccc2S1(=O)=O,6,1,-1,9[16.7 µM],0
N#Cc1ccc(C(C(=O)NC2CCCCC2)n2c(=O)c(-c3ccco3)nc3ccccc32)cc1 (configuration not stated),-11,2,0,17,0
Cc1ccccc1S(=O)(=O)NCC[C@H]1CC[C@H](NC(=O)C2CCC2)[C@@H](CO)O1,6,-1,-1,2[16.7 µM],0
C[C@@H]1CN([C@H](C)CO)C(=O)c2cccc(NS(=O)(=O)c3ccccc3)c2O[C@H]1CN(C)Cc1ccc(C(F)(F)F)cc1,2,1,0,nt,0
Cn1c(C(=O)c2ccccc2[N+](=O)[O-])nc2ccccc21,-2,8.6*,nt,7,42
Cc1cc(OCC(=O)OCC(=O)Nc2cc(S(=O)(=O)N3CCOCC3)ccc2Cl)ccc1Cl,-10,0,0,-2,0
O=C(CNC(=O)c1ccccc1Br)N/N=C/c1cc(Br)ccc1O,0,4,nt,14,44*
COc1ccc2c3c(n(C)c2c1)[C@H](CO)N(C(=O)C1CC1)CC31CCN(Cc2cccc(F)c2)CC1,2,15*,0,nt,nt
COCCNC(=O)/C(C#N)=C/c1cccc(/C=C(\C#N)C(=O)NCCOC)c1,-5,-2,nt,nt,0
COc1ccc(C(=O)NC(=S)NNC(=O)c2ccc(NC(C)=O)cc2)cc1Br,0,-1,nt,12,43*
O=C(Nc1ccsc1C(=O)O)c1cccc(Oc2ccccc2)c1,-4,-2,0,-12,0
CCC(=O)Nc1ccc2c(c1)OC[C@@H](C)N(Cc1cncnc1)C[C@H](C)[C@H](OC)CN(C)C2=O,-35,1,0,nt,0
O=C(N[C@@H]1CC[C@H](CCn2cc(C3(O)CCCC3)nn2)O[C@@H]1CO)C1CCOCC1,26,5,0,2[16.7 µM],0
COC(=O)c1ccc(C(=O)NC2CCCc3c2cnn3-c2cc(F)cc(F)c2)nc1 (configuration not stated),5,9.6*,nt,14,0
CC[C@@]12C(=O)N(c3cccc(F)c3)C(=O)N1[C@H](c1ccc(Cl)cc1)[C@@H]1C(=O)N(C3CCCCC3)C(=O)[C@@H]12,2,-1,0,95*,0
SMILES,S100A4 inh HTS,CFTR F508del cor,E-sel inducer,Env fusion inh,FGF22 binding
CCCC(=O)Nc1ccc2c(c1)C(=O)N(C)[C@@H]1CC[C@@H](CC(=O)NCC3CC3)O[C@@H]1CO2,5,-1,0,nt,0
Cc1noc(C)c1S(=O)(=O)Nc1cccc2c1O[C@H](CN(C)Cc1ccc3c(c1)OCO3)[C@H](C)CN([C@H](C)CO)C2=O,2,1,-5,nt,-1
COc1ccc(N(C)S(=O)(=O)c2cccc(C(=O)NCC3CCCCC3)c2)cc1,-2,8.7*,?,11,0
c1ccc2c(c1)CCCN2c1nc(N2CCOCC2)nc(N2CCOCC2)n1,-7,-4,0,-6,0
C[C@H](C(=O)N(C)C[C@@H]1OCc2ccccc2-c2c(n(C)c3ccccc23)C(=O)N([C@@H](C)CO)C[C@H]1C)c1ccccc1,-23,0,0,67*[16.7 µM],0
COc1ccc(NC(=O)Nc2ccc3c(c2)C(=O)N([C@@H](C)CO)C[C@@H](C)[C@@H](CN(C)Cc2ccc4c(c2)OCO4)OCCCC[C@@H](C)O3)cc1,4,3,0,10[16.7 µM],-1
C[C@@H]1CN([C@H](C)CO)C(=O)Cc2cc(NC(=O)Cn3cnnn3)ccc2O[C@H]1CN(C)C(=O)Nc1ccc(C(F)(F)F)cc1,-1,-1,32*,4[16.7 µM],0
c1ccc(-c2csc3ncnc(NCCN4CCOCC4)c23)cc1,nt,nt,nt,78*,nt
COc1ccc(NC(=O)c2nc(C)c(C3(C)CC(c4cccnc4)=NO3)s2)cc1 (configuration not stated),-3,17*,0,-309,0
COc1ccc(OCCN2CCN(S(=O)(=O)c3ccccc3C(F)(F)F)CC2)cc1,-21,-3,139*,-5,0
COc1cc(NC2c3ccccc3C(=O)N2Cc2ccccc2Cl)cc(OC)c1 (configuration not stated),0,-1,1,65*,0
CCOc1ccc(/C=N/NC(=O)c2ccccc2Cl)cc1CN1CC2CC(C1)c1cccc(=O)n1C2 (configuration not stated),-8,3,nt,nt,0
C[C@@H]1CCCCO[C@@H](CN(C)C(=O)Nc2cccc3ccccc23)[C@H](C)CN([C@@H](C)CO)C(=O)c2cc(NC(=O)C3CCCCC3)ccc2O1,117*,0,1,-12[16.7 µM],-1
Cc1ccc2cc(CN(CC3CCCO3)C(=S)Nc3ccccc3)c(=O)[nH]c2c1C (configuration not stated),nt,12*,0,31,nt
NS(=O)(=O)c1ccc(NCC2COc3ccccc3O2)c([N+](=O)[O-])c1 (configuration not stated),0,6,2,-63,43*
S=C(NCc1ccccc1Cl)NC1CCCC1,-2,0,0,-8,43*
